Results from ChEMBL document CHEMBL4004817, “Constituents of the Rhizomes of Boesenbergia pandurata and Their Antiausterity Activities against the PANC-1 Human Pancreatic Cancer Line” (J Nat Prod, 2017).
Active and inactive are the calls of the source. The calls are words filed in the database; no cut-off is given here.

Tests used:
PANC-1 [1] = assay: Antiausteritic activity against human PANC1 cells in nutrient-deprived medium measured after 24 hrs by WST8 assay; assay type: functional
Summary of the method: (§1)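 Human pancreatic cancer cells were seeded at 1.5 × 10^4/well in DMEM for 24 h at 37 °C under 5% CO2. After two PBS washes, cells received serially diluted samples in DMEM (nutrient-rich) or NDM (pH 7.4), with a control and blank on each plate. After 24 h, cells were washed and given DMEM with 10% WST-8 for 3 h, then A450 was read. Viability (mean of three wells) = (sample − blank)/(control − blank) × 100. For NDM, PC50 is the concentration killing 50% of cells preferentially. Arctigenin was the positive control.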

PANC-1 [2] = assay: Cytotoxicity against human PANC1 cells in DMEM measured after 24 hrs by WST8 assay; assay type: cell-based; settings: panc-1, 24 h; summary of the method: as §1
PANC-1 [3] = assay: Antiausteritic activity against human PANC1 cells in nutrient-deprived medium assessed as changes in cell morphology by measuring increase in round appearance at 1.5 uM after 24 hrs by ethidium bromide/acridine orange staining based fluorescence imaging method; assay type: functional
Summary of the method: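 PANC-1 cells were seeded at 6 × 10^4/well in DMEM and held 24 h at 37 °C under 5% CO2. They were washed twice with PBS, then switched to NDM alone (control) or with compound at 1.5 μM for 24 h. EB/AO reagent was added for 5 min, and cells were imaged under fluorescence and phase contrast (20×). Green AO marks live cells; red EB marks dead cells.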

COc1cc(O)c(C(=O)[C@@H]2CC=C(C)[C@@H](/C=C/C(C)(C)O)[C@H]2c2ccccc2)c(O)c1
PC50 (PANC-1 [1]): 3.3 µM | Activity (PANC-1 [2]): Non-Toxic

COc1cc(O)c(C(=O)[C@@H]2[C@@H](CC=C(C)C)C(C)=CC[C@H]2c2ccccc2)c(O)c1
PC50 (PANC-1 [1]): 7.2 µM | Activity (PANC-1 [2]): Non-Toxic

COc1cc(O)cc(O)c1C(=O)[C@@H]1[C@H](/C=C/C(C)(C)OC)C(C)=CC[C@H]1c1ccccc1
PC50 (PANC-1 [1]): 10.5 µM | Activity (PANC-1 [2]): Non-Toxic

COc1cc(O)c(C(=O)[C@@H]2CC=C(C)[C@@H](CC=C(C)C)[C@H]2c2ccccc2)c(O)c1 [(-)-NICOLAIOIDESIN B]
PC50 (PANC-1 [1]): 2.1 µM | Activity (PANC-1 [2]): Non-Toxic

COc1cc(C[C@H]2C(=O)OC[C@@H]2Cc2ccc(OC)c(OC)c2)ccc1O [ARCTIGENIN]
PC50 (PANC-1 [1]): 0.83 µM

COc1cc(O)c(C(=O)[C@@H]2CC=C(C)[C@H](CC=C(C)C)[C@H]2c2ccccc2)c(O)c1
PC50 (PANC-1 [1]): 7.8 µM | Activity (PANC-1 [2]): Non-Toxic

COc1cc(O)cc(O)c1C(=O)[C@@H]1[C@H](CC=C(C)C)C(C)=CC[C@H]1c1ccccc1
PC50 (PANC-1 [1]): 2.8 µM | Activity (PANC-1 [2]): Non-Toxic

COc1cc(O)c(C(=O)[C@@H]2[C@H](/C=C/C(C)(C)O)C(C)=CC[C@H]2c2ccccc2)c(O)c1
PC50 (PANC-1 [1]): 6.6 µM | Activity (PANC-1 [2]): Non-Toxic

COc1cc(O)cc(O)c1C(=O)[C@@H]1CC=C(C)[C@H](CC=C(C)C)[C@H]1c1ccccc1
PC50 (PANC-1 [1]): 7.4 µM | Activity (PANC-1 [2]): Non-Toxic

COc1cc(O)cc(O)c1C(=O)[C@@H]1CC=C(C)[C@@H](CC=C(C)C)[C@H]1c1ccccc1
PC50 (PANC-1 [1]): 1 µM | Activity (PANC-1 [2]): Non-Toxic

CC(C)=CC[C@H]1C(C)=CC[C@@H](c2ccccc2)[C@@H]1C(=O)c1c(O)cc(O)cc1O
PC50 (PANC-1 [1]): 5.8 µM | Activity (PANC-1 [2]): Non-Toxic

COc1cc(O)c(C(=O)[C@@H]2[C@H](CC=C(C)C)C(C)=CC[C@H]2c2ccccc2)c(O)c1 [PANDURATIN A]
PC50 (PANC-1 [1]): 7.8 µM | Activity (PANC-1 [2]): Non-Toxic

COc1cc(O)c(C(=O)[C@@H]2[C@H](C/C=C(\C)CO)C(C)=CC[C@H]2c2ccccc2)c(O)c1
PC50 (PANC-1 [1]): 6.3 µM | Activity (PANC-1 [2]): Non-Toxic

CC(C)=CC[C@@H]1C(C)=CC[C@@H](c2ccccc2)[C@@H]1C(=O)c1c(O)cc(O)cc1O [4-HYDROXYPANDURATIN A]
PC50 (PANC-1 [1]): 3.1 µM | Activity (PANC-1 [2]): Non-Toxic

C=C(C)C(O)C[C@@H]1C(C)=CC[C@@H](c2ccccc2)[C@@H]1C(=O)c1c(O)cc(OC)cc1O (some centres not stated)
PC50 (PANC-1 [1]): 18.1 µM | Activity (PANC-1 [2]): Non-Toxic

COc1cc(O)c(C(=O)[C@@H]2CC=C(CCC=C(C)C)C[C@H]2c2ccccc2)c(O)c1
PC50 (PANC-1 [1]): 0.84 µM | Activity (PANC-1 [3]): Active | Activity (PANC-1 [2]): Non-Toxic
